Source: the M2OR odorant receptor database

target: T1, OR10S1 (Homo sapiens) (UniProt Q8NGN2); details: stereoisomer not certain
T1 sequence (whole entry): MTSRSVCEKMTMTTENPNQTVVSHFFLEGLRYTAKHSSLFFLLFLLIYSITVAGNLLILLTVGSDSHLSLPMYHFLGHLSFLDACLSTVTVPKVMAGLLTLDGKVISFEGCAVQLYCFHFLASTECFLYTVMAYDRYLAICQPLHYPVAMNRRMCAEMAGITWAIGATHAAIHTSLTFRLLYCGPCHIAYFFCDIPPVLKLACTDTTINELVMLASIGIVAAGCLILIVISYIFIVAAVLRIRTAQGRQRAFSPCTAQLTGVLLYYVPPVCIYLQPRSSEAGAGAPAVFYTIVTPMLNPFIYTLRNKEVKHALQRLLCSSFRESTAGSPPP
How it was run: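 Transient luciferase assays in mammalian cell lines were common, though methods varied by source. The values come from published papers and their supplementary material, with extra details from the original authors when needed. Responsive refers to a measured signal the original authors judged statistically different from baseline, and non-responsive (inactive) to the remainder.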

Odorant receptor agonist call, active:
CC(C)=CCCC(C)=CCO, CC(C=O)Cc1ccc(C(C)(C)C)cc1 (stereo unspecified)

Odorant receptor agonist call, inactive:
CCC(O)CC, CCCCCCCCCCCC(=O)OC, CCCCCCCCCCCCCCCCCC(=O)[O-].[H+], C=C(C)C1CC=C(C)CC1 (stereo unspecified), C=C1CCC2CC1C2(C)C (stereo unspecified), Cc1cnc(C)cn1, Cc1ccc(C(C)C)cc1, CCCCCCCCCCCCCCCC(=O)[O-].[H+], CCCCCCCC(=O)OC, CCCCCCCCCCCCCC(=O)OCC, CCCCCCCCCCCCCCCCCC(=O)OCC, CCCO, CCCCCCCCCCCCCCCC(=O)OC, O=c1ccc2ccccc2o1, CC1=CCC2CC1C2(C)C (stereo unspecified), CCCCCCCCCC(=O)OCC, CCCCCCCC(=O)OCC, COc1ccc2[nH]cc(CCNC(C)=O)c2c1, CCCCCCCCCCCC(=O)OCC, CCCCCCCCCCCCCC(=O)O, CCCC(=O)CC, CCC(C)CO (stereo unspecified), CCCCCCCCCCCCCCC(=O)O, CCCCCCCCCCCCCC(=O)OC
